Reference: paper PMC3044235 (Analytical and Bioanalytical Chemistry, 2010)
Several values for one entry are separate records, joined by “and”; a condition that tells them apart may be missing. Identical values can stand only once.

Legend:
[1] = type: in vivo, human; details: healthy volunteers, diet rich in fruits, vegetables, tea, and wine
How it was run: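 Volunteers on a flavonoid-rich diet also took oral flavonoid/isoflavone tablets; urine was sampled 5 h post-dose. Urine was deproteinised with acetonitrile/methanol, hydrolysed with β-glucuronidase/sulfatase (H. pomatia, pH 4.66, 18 h, 37 °C), cleaned by SPE and run on reversed-phase UHPLC (0.05% TFA/acetonitrile gradient, 25 °C, UV 254 and 280 nm). Amounts came from calibration curves in blank urine; identities were confirmed by HPLC–ESI-MS–MS.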

[2] = type: in vivo, human; details: for approximate average daily output in urine: assuming the mean 24-h urine volume is 1.4 L; for AUC(0-inf) / AUC(0-t) / Tmax / half-life: human, urine, po; for percentage excreted in urine within 24 h of the administered dose: within 24 h after ingestion of the tablets
How it was run: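 Healthy volunteers (21–48 y) took oral flavonoid/isoflavone tablets. Processing: acetonitrile/methanol precipitation, centrifugation, β-glucuronidase/sulfatase (H. pomatia) hydrolysis at pH 4.66 for 18 h at 37 °C, then SPE. Reversed-phase UHPLC used a 0.05% TFA/acetonitrile gradient, UV 254/280 nm, and blank-urine calibration. Kel came from terminal-slope regression; t1/2 = 0.693/Kel.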

[3] = human urine, oral pharmaceutical preparations, n = 6, mean±S.D.

Row | mean concentration in urine [1] | approximate average daily output in urine [2] [mg] | C max, peak concentration in urine [2, 3] | percentage excreted in urine within 24 h of the administered dose [2] [%] | Structure (SMILES) | further results
1 | – | ~0.14 | 228.0 ± 5.34 ng/mL | 17 | O=c1c(-c2ccc(O)cc2)coc2cc(O)ccc12 [DA, daidzein] | AUC(0-inf) [2]: 7730 ± 414 µg·h/mL; AUC(0-t) [2]: 7710 ± 410 µg·h/mL; Tmax [2]: 7 h; half-life [2]: 4.43 ± 0.86 h
2 | 73.57 ng/mL | – | – | – | C[C@@H]1O[C@@H](Oc2c(-c3ccc(O)c(O)c3)oc3cc(O)cc(O)c3c2=O)[C@H](O)[C@H](O)[C@H]1O [QUR, quercitrin] | –

More lines, now with the values behind:

Row | Structure (SMILES) | mean concentration in urine [1] | approximate average daily output in urine [2] [mg] | C max, peak concentration in urine [2, 3] | percentage excreted in urine within 24 h of the administered dose [2] [%] | further results
3 | Oc1cc(O)c2c(c1)OC(c1ccc(O)c(O)c1)C(O)C2 (racemic) [(±)-CA, (±)-catechin] | 5427.34 ng/mL | – | – | – | –
4 | Oc1cc(O)c2c(c1)O[C@H](c1ccc(O)c(O)c1)[C@H](O)C2 [(−)-EC, (−)-epicatechin] | 2724.26 ng/mL | – | – | – | –
5 | COc1cc2c(=O)c(-c3ccc(O)cc3)coc2cc1O[C@@H]1O[C@H](CO)[C@@H](O)[C@H](O)[C@H]1O [GLY, glycitin] | – | ~1.73 | 5482.33 ± 10.78 ng/mL and 5482.3 ± 10.8 ng/mL | 30 | T max, time to reach peak concentration ([2]; human urine, oral pharmaceutical preparations, n = 6): 5 h; AUC(0–t), area under the urine concentration–time curve [2, 3]: 86628.8 ± 1769.0 µg·h/mL; AUC(0–∞), area under the urine concentration–time curve [2, 3]: 86678.1 ± 1766.7 µg·h/mL
6 | COc1ccc([C@@H]2CC(=O)c3c(O)cc(O)cc3O2)cc1O [HST, hesperetin] | detected in urine, but not quantified | – | – | – | –
7 | C[C@@H]1O[C@@H](OC[C@H]2O[C@@H](Oc3c(-c4ccc(O)c(O)c4)oc4cc(O)cc(O)c4c3=O)[C@H](O)[C@@H](O)[C@@H]2O)[C@H](O)[C@H](O)[C@H]1O [RUT, rutin] | – | ~0.19 | 780.2 ± 10.39 ng/mL | 1 | AUC(0-inf) [2]: 12820 ± 78.9 µg·h/mL; AUC(0-t) [2]: 12810 ± 77.3 µg·h/mL; Tmax [2]: 8 h; half-life [2]: 3.98 ± 0.53 h
